Source: PubChem (several laboratories)
Rows were chosen to be rich in hits. Some 3% of all compounds tested hit in one or more screens of this group.
Exocytosis inh – lytic granule exocytosis inhibition; TALL-104 LAMP-1 surface exposure, flow cytometry; cells stimulated with thapsigargin and PMA; inhibition, % at 10 µM; 360,000 compounds, 0.66% hits; AID 651702;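 active = inhibition above about 55%, limit read from the data; inconclusive = no clear call, values can overlap the other calls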
SENP1 inh – SENP1 (human) catalytic domain inhibition | recombinant SENP1 catalytic domain, CyPet-SUMO1-YPet FRET cleavage | inhibition, % at 10 µM | 360,000 compounds, 0.21% hits;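 active = inhibition at least 30% at 10 µM, raw YFP signal under a set limit, fluorescence ratio 0.5 to 1.5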;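 note: 0% = enzyme with DMSO and 100% = no enzyme wells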
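system = hSENP1 catalytic domain, recombinant | reagent = SFCypet-SUMO1-SFYpet substrate at 25 nM | doses = one dose per compound, 10 µM, 0.5% DMSO | incubation = enzyme reaction for 50 min at room temperature, dark | measured by = FRET, CFP and YFP emission | controls = no-enzyme low, enzyme-DMSO high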
HNF4A DNA FP – change in binding of human HNF4 alpha to DNA. HNF4a-FITC DNA binding, fluorescence polarization, 1 h. activity change, % at 10 µM. 360,000 compounds, 0.3% hits. AID 1224865; in the data active = activity change above about 30%, passing the limit was not always enough
Myeloid diff 2 – promotes myeloid progenitor differentiation | ER-HoxA9 myeloid progenitors, lysozyme-GFP differentiation, flow cytometry | calls only at 10 µM | 360,000 compounds, 1% hits;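 active = normalized GFP-positive differentiation at or above the plate's own cutoff, the solvent-only control mean plus 3 SD; inconclusive = no clear call, values can overlap the other calls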;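 note: cells exposed to compound for four days before flow analysis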
Cardio protect – protects H9c2 cardiomyocytes from peroxide injury; protection from H2O2 cell death, % at 20 µM; 360,000 compounds, 0.63% hits; H2O2 injury protection, ATPLite, 2 h; AID 588492;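 active = compounds giving at least 50% protection of heart cells from peroxide-induced death in the single-dose screen, raw or plate-pattern-corrected value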;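 note: 0% = DMSO wells with peroxide and 100% = DMSO wells without peroxide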
Pemphigus Ab inh – human desmoglein-3 autoantibody binding inhibition; P32926; binding (percent of control), % at 10 µM; AID 588358; DSG3-coupled beads, scFv-anti-DSG3-GFP binding, flow cytometry; stronger effect = lower value; 310,000 compounds, 0.48% hits;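 active = binding more than 3 SD below its plate's average and above zero; inconclusive = below that plate limit but binding exactly zero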;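 note: hits lower antibody fragment binding to DSG3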
Target sequence (P32926 whole entry, looked up, the tested form may be a part): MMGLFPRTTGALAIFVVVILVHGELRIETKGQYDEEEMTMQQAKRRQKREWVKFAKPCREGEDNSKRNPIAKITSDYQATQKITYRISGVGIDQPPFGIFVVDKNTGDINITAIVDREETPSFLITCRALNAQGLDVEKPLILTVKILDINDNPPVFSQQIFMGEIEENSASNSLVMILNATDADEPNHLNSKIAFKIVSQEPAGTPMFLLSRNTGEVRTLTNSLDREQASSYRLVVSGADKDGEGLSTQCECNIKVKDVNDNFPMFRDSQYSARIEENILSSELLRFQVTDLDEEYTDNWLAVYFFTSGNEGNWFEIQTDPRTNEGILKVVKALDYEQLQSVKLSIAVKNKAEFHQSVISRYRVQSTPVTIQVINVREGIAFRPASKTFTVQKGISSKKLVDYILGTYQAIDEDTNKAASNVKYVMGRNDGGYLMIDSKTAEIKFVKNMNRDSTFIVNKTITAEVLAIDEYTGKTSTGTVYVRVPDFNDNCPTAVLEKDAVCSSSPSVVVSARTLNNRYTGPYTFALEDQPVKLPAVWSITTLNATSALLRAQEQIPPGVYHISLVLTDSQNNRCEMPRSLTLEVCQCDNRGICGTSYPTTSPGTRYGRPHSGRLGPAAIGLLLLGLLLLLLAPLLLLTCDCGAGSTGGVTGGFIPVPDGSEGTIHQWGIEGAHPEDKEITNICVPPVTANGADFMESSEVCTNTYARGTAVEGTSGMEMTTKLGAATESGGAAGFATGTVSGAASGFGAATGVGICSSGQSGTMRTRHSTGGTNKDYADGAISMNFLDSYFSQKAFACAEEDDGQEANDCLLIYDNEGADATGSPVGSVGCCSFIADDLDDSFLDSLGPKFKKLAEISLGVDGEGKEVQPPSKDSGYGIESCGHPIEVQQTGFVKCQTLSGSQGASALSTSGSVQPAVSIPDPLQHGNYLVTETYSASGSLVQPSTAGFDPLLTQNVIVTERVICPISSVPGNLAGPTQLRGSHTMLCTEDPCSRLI
* marks the source's active call; other numbers are inactive results; i = inactive; ? = inconclusive; . = not tested or not shown; + = active, no number.

SMILES	Exocytosis inh	SENP1 inh	HNF4A DNA FP	Myeloid diff 2	Cardio protect	Pemphigus Ab inh
CC(=O)C(=Nc1ccccc1Cl)NNc1ccc(Cl)cc1	89*	-2	-3	i	-19	.
CCOC(=O)Cc1csc(NC(=O)Nc2ccc(OC(F)(F)F)cc2)n1	2	1	0	i	-16	112
CCCNC(=O)c1ccc2c(=O)c(O)c(-c3cccc(Br)c3)[nH]c2c1	-10	53	-4	i	54*	93
CC[C@@H]1C/C=C\Cc2ccccc2[C@H](C(=O)C[C@@H](O)CC(C)=O)OC1=O	14	2	1	i	-10	110
Cc1ccc(-c2noc(Cn3nc(C(=O)O)c4ccccc4c3=O)n2)cc1	4	0	0	.	8	.
O=C(N/N=C/c1cc(Br)cc(Br)c1O)c1cccc(S(=O)(=O)N2CCOCC2)c1	8	-36	85	i	50*	95
NS(=O)(=O)c1ccc(CCNc2ccn3nc(-c4cccc(C(F)(F)F)c4)cc3n2)cc1	0	-12	-3	i	-6	.
CCOc1ccccc1NC(=O)c1oc2ccccc2c1NC(=O)C1CCCO1 (centres undefined)	0	0	-3	i	52*	123
COc1ccc(C2c3ccc4ccccc4c3Oc3ncn(CCCO)c(=N)c32)cc1 (centres undefined)	65*	-3	3	i	-8	115
CC(C)(C)C(=O)NC1(C(F)(F)F)NC(=O)N(c2ccc(F)cc2)C1=O (centres undefined)	-3	3	7	i	-1	101
O=C(COC(=O)C1CCN(c2ccc(C(F)(F)F)cn2)CC1)Nc1ncc(Cl)cc1Cl	-2	0	-3	i	-6	98
NC(=O)CC(NC(=O)c1ccc(Br)cc1)c1ccc(N2CCN(c3ccccn3)CC2)c([N+](=O)[O-])c1 (centres undefined)	65*	3	-4	i	-9	104
Nc1c(N2CCOCC2)cc(Cl)c2nonc12	-2	6	0	i	6	87
CCCCCCc1cc2cc(S(=O)(=O)c3ccc(F)cc3)c(=O)oc2cc1O	-2	-27	-4	i	-14	120
N#Cc1cccc(NC(=O)CSc2ccc3c4c(cccc24)C(=O)c2ccccc2-3)c1	4	-19	-15	+	12	180
Oc1ccc(C[C@@H]2CNCCN2CCc2cc(C(F)(F)F)cc(C(F)(F)F)c2)cc1	9	2	3	+	-8	106
CCN1C(=O)[C@@H]2[C@@H](c3ccc(-c4ccc(Cl)c(Cl)c4)c(OC)c3)N3CCC[C@@]3(C(=O)OC)[C@@H]2C1=O	-2	0	3	i	5	101
NC(=O)c1nsc(C(=O)N(c2cccc(O)c2)C(C(=O)NC2CCCC2)c2ccc(Cl)cc2)c1N (centres undefined)	9	-26	-2	i	7	.
COC(=O)c1cc2c(=O)c3ccccc3oc2nc1C	-5	14	4	i	-3	103
CC[n+]1c(/C=C/Nc2ccccc2)oc2ccc(OC)cc21	-3	-62	30	+	-14	155
COc1cc(C(=O)NC2CCCc3ccccc32)ccc1OCC(=O)Nc1ccc(F)cc1 (centres undefined)	-2	2	2	i	-4	91
CCC(C(=O)OCC(=O)N(CC)c1c(N)n(Cc2ccccc2)c(=O)[nH]c1=O)c1ccccc1 (centres undefined)	0	1	0	i	7	92
COc1cccc(/C=C2/C(=O)NN(c3ccc(Br)cc3)C2=O)c1O	6	3	0	i	52*	118
COc1ccc(-c2cc(NC=O)c3ncc(-c4ccc(C(C)=O)cc4)n3c2)cc1OC	2	-7	5	.	47	.
Cc1ccc(NC(=O)c2cc3ccccc3oc2=N)cc1	30	2	0	i	-16	89
SMILES	Exocytosis inh	SENP1 inh	HNF4A DNA FP	Myeloid diff 2	Cardio protect	Pemphigus Ab inh
Cc1[nH]c2ccccc2c1/C=N/Nc1ccc([N+](=O)[O-])cc1S(=O)(=O)Nc1ccc(Cl)cc1	10	20	94*	+	-17	114
O=C1C2CC=CCC2C(=O)N1CC1CCCO1 (centres undefined)	-2	2	4	i	7	.
COC(=O)CCN(c1ccccc1)S(=O)(=O)c1cc(-c2cc(C)no2)ccc1C	5	2	1	i	-1	.
COC(=O)c1c(C)[nH]c(C)c1C(=O)c1ccccc1Cc1ccccc1	-3	1	2	+	0	122
COC(=O)c1ccc(N)c(N=CC2=C(O)CC(C)(C)CC2=O)c1	-2	-27	22	+	58*	121
CN(C)c1ccc(CNCCC(Cc2ccccc2)c2ccco2)cc1 (centres undefined)	45	0	-2	i	-16	106
CC(C)(C)OC(=O)N1CCC[C@H]1c1nnc(SCC(=O)Nc2ccc(Br)cc2)o1	18	0	8	i	60*	101
Cc1nc2cc(-c3ccccc3)nn2c(C)c1CCC(=O)NC(C)c1ccc2c(c1)OCCO2 (centres undefined)	-6	-1	1	i	-4	103
O=C1C2C3C=CC(CO)(O3)C2C(=O)N1c1ccccc1-c1ccccc1 (centres undefined)	64*	1	-2	i	-21	94
CCOc1ccc(N=NC2C(=O)N(C(N)=S)N=C2C)cc1 (centres undefined)	13	5	8	i	-8	109
O=C(C1CCC(=O)N(C2CCCC2)C1)N1CCN(c2ccc(Cl)cc2)CC1 (centres undefined)	-1	-4	-4	i	0	100
Cc1cc(C)cc(NC(=S)N2CCC(NC(=O)C3CCCCC3)CC2)c1	20	6	-1	i	-4	.
COc1cccc(-n2nnnc2SCC(=O)Nc2ccc(NC(C)=O)cc2)c1	0	0	0	i	4	?
OCC1CCCCN1C(=S)Nc1cccc(Cl)c1 (centres undefined)	-1	3	-6	i	-1	104
CC(=O)n1cc(/C=N/NC(=O)c2ccc([N+](=O)[O-])cc2)c2ccccc21	7	3	0	i	11	97
CCOC(=O)C1CCN(C(c2ccccn2)c2c(C)[nH]c3ccccc23)CC1 (centres undefined)	55	-1	0	i	16	101
Cc1ccc(-c2n[nH]c(=O)c3ccccc23)cc1S(N)(=O)=O	6	-1	-5	i	57*	96
CC(C#N)Sc1ccc(S(=O)(=O)N(C)C2CCCCC2)cn1 (centres undefined)	8	-5	-1	i	2	111
CN(C)c1ccc(C=Cc2nccc3ccccc23)cc1	-9	-21	-54	?	-17	.
COc1ccc(C(=O)C(CN2CCCC2)c2ccccc2)cc1 (centres undefined)	-2	2	-4	.	-6	110
Cc1cc(C)c2ccc(/C=N/O)nc2c1O	-4	0	2	i	3	89
CN(C)c1ccc(/C=C/c2nc3ccccc3c(=O)n2-c2ccc(C(=O)O)cc2)cc1	6	-23	151	+	5	93
CC(C)(C)OC(=O)CNC(=O)c1[nH]cnc1C(=O)NC(c1ccccc1)c1ccccc1	-11	4	0	i	59*	104
CCCCS(=O)CC(CS(=O)CCCC)OC(=O)c1ccc(C)cc1 (centres undefined)	-3	-5	1	i	-1	45*
